Converted amounts (≈) assume the structure as drawn.
Experiments:
Assay type in all cases: functional
Escherichia coli = assay: Antibacterial activity against Escherichia coli ATCC […]
In short: (§1)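 MICs were determined by broth microdilution following NCCLS guidelines. The test panel includes erythromycin-susceptible strains and erythromycin-resistant strains with constitutive or inducible MLSB phenotypes or with efflux resistance.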

Staphylococcus aureus [1] = assay: Antibacterial activity against Staphylococcus aureus PSCB-0330; in short: as §1
Streptococcus pyogenes [2] = assay: Antibacterial activity against Streptococcus pyogenes PSCB-0545; in short: as §1
Streptococcus pyogenes [3] = assay: Antibacterial activity against Streptococcus pyogenes PSCB-0543; in short: as §1
Haemophilus influenzae = assay: Antibacterial activity against Haemophilus influenzae ATCC 49247; in short: as §1
Staphylococcus aureus [4] = assay: Antibacterial activity against Staphylococcus aureus PSCB-0538; in short: as §1
Staphylococcus aureus [5] = assay: Antibacterial activity against Staphylococcus aureus PSCB-0331; in short: as §1
Enterococcus faecalis = assay: Antibacterial activity against Enterococcus faecalis ATCC 29212; in short: as §1
Staphylococcus aureus [6] = assay: Antibacterial activity against Staphylococcus aureus ATCC 13709; in short: as §1
Streptococcus pneumoniae = assay: Antibacterial activity against Streptococcus pneumoniae PSCB-0541; in short: as §1

| SMILES | MIC (Escherichia coli) [µg/mL] | MIC (Staphylococcus aureus [1]) [µg/mL] | MIC (Streptococcus pyogenes [2]) [µg/mL] | MIC (Streptococcus pyogenes [3]) [µg/mL] | MIC (Haemophilus influenzae) [µg/mL] | MIC (Staphylococcus aureus [4]) [µg/mL] | MIC (Staphylococcus aureus [5]) [µg/mL] | MIC (Enterococcus faecalis) [µg/mL] | MIC (Staphylococcus aureus [6]) [µg/mL] | MIC (Streptococcus pneumoniae) [µg/mL] |
| --- | --- | --- | --- | --- | --- | --- | --- | --- | --- | --- |
| CC[C@H]1OC(=O)C[C@H](O)[C@H](C)[C@@H](OC2OC(C)C(O)C(N(C)C)C2O)[C@@H](C/C=C/C(=O)OC)C[C@@H](C)C(=O)/C=C/C(C)=C/[C@@H]1COC1OC(C)C(O)C(OC)C1OC (some centres undefined) | > 128 | > 128 |  |  |  |  |  |  |  |  |
| CC[C@H]1O/C(O)=C/C(=O)[C@H](C)[C@@H](OC2OC(C)C(O)C(N(C)C)C2O)[C@@H](CC=O)C[C@@H](C)C(=O)/C=C/C(C)=C/[C@@H]1COC1OC(C)C(O)C(OC)C1OC (some centres undefined) | > 128 | > 128 | 4 (≈ 5.2 µM) | 32 (≈ 41.6 µM) | > 128 | 16 (≈ 20.8 µM) | 32 (≈ 41.6 µM) | 8 (≈ 10.4 µM) | 8 (≈ 10.4 µM) | 8 (≈ 10.4 µM) |
| CC[C@H]1OC(=O)C[C@@H](O)[C@H](C)[C@@H](OC2OC(C)C(O)C(N(C)C)C2O)[C@@H](C/C=C/C(=O)OC)C[C@@H](C)C(=O)/C=C/C(C)=C/[C@@H]1COC1OC(C)C(O)C(OC)C1OC (some centres undefined) | > 128 | > 128 | 0.5 (≈ 0.604 µM) | 0.5 (≈ 0.604 µM) | 16 (≈ 19.3 µM) | 0.5 (≈ 0.604 µM) | 0.5 (≈ 0.604 µM) | 0.5 (≈ 0.604 µM) | 0.5 (≈ 0.604 µM) | 2 (≈ 2.42 µM) |
| CC[C@H]1OC(=O)CC2(O)C(C=O)[C@@H](C[C@@H](C)C(=O)/C=C/C(C)=C/[C@@H]1CO[C@@H]1O[C@@H](C)[C@@H](O)[C@@H](OC)[C@@H]1OC)[C@H](O[C@@H]1O[C@@H](C)[C@@H](O)[C@@H](N(C)C)[C@H]1O)[C@H]2C (some centres undefined) | > 128 | > 128 | 32 (≈ 41.6 µM) | 64 (≈ 83.1 µM) | 64 (≈ 83.1 µM) | 32 (≈ 41.6 µM) | 64 (≈ 83.1 µM) | 16 (≈ 20.8 µM) | 32 (≈ 41.6 µM) | 32 (≈ 41.6 µM) |
| CC[C@H]1OC(=O)C[C@@H](O)[C@H](C)[C@@H](OC2OC(C)C(OC3CC(C)(O)C(O)C(C)O3)C(N(C)C)C2O)[C@@H](CC=O)C[C@@H](C)C(=O)CCC(C)C[C@@H]1COC1OC(C)C(O)C(OC)C1OC (some centres undefined) | 64 (≈ 69.6 µM) | 64 (≈ 69.6 µM) | 1 (≈ 1.09 µM) | 64 (≈ 69.6 µM) | 64 (≈ 69.6 µM) | 4 (≈ 4.35 µM) | 2 (≈ 2.17 µM) | 16 (≈ 17.4 µM) | 2 (≈ 2.17 µM) | 8 (≈ 8.69 µM) |
| CCOC(=O)/C=C/C[C@H]1C[C@@H](C)C(=O)/C=C/C(C)=C/[C@H](COC2OC(C)C(O)C(OC)C2OC)[C@@H](CC)OC(=O)C[C@@H](O)[C@H](C)[C@H]1OC1OC(C)C(O)C(N(C)C)C1O (some centres undefined) | > 128 | > 128 | 1 (≈ 1.19 µM) | 0.5 (≈ 0.594 µM) | 4 (≈ 4.75 µM) | 0.25 (≈ 0.297 µM) | 0.25 (≈ 0.297 µM) | 1 (≈ 1.19 µM) | 0.5 (≈ 0.594 µM) | 2 (≈ 2.38 µM) |
| CC[C@H]1OC(=O)C[C@@H](OC(C)=O)[C@H](C)[C@@H](OC2OC(C)C(O)C(N(C)C)C2O)[C@@H](CC=O)C[C@@H](C)C(=O)/C=C/C(C)=C/[C@@H]1COC1OC(C)C(O)C(OC)C1OC (some centres undefined) | > 128 | > 128 | 2 (≈ 2.46 µM) | 2 (≈ 2.46 µM) | 32 (≈ 39.3 µM) | 8 (≈ 9.83 µM) | 2 (≈ 2.46 µM) | 8 (≈ 9.83 µM) | 1 (≈ 1.23 µM) | 2 (≈ 2.46 µM) |
| CC[C@H]1OC(=O)C[C@@H](O)[C@H](C)[C@@H](OC2OC(C)C(O)C(N(C)C)C2O)[C@@H](CC=O)C[C@@H](C)C(=O)CCC(C)C[C@@H]1COC1OC(C)C(O)C(OC)C1OC (some centres undefined) | 128 (≈ 165 µM) | 128 (≈ 165 µM) | 1 (≈ 1.29 µM) | 1 (≈ 1.29 µM) | 64 (≈ 82.5 µM) | 2 (≈ 2.58 µM) | 2 (≈ 2.58 µM) | 32 (≈ 41.2 µM) | 1 (≈ 1.29 µM) | 2 (≈ 2.58 µM) |
| CC[C@H]1OC(=O)C[C@@H](O)[C@H](C)[C@@H](OC2OC(C)C(O)C(=O)C2O)[C@@H](CC=O)C[C@@H](C)C(=O)/C=C/C(C)=C/[C@@H]1COC1OC(C)C(O)C(OC)C1OC (some centres undefined) | > 128 | > 128 |  |  |  |  |  |  |  |  |

— ChEMBL document CHEMBL1148383, “Semisynthetic macrolide antibacterials derived from tylosin. Synthesis and structure-activity relationships of novel desmycosin analogues” (J Med Chem, 2004)
